Drawing on ChEMBL document CHEMBL4706553, “Discovery of potent small molecule PROTACs targeting mutant EGFR” (Eur J Med Chem, 2020), this text covers Activity for one molecule.

The source made the active and inactive calls. The calls are words filed in the database; no cut-off is given here.

In one experiment the test system is HCC827. As to the kind of experiment: Induction of cell cycle arrest in human HCC827 cells assessed as accumulation at G1 phase at 10 to 100 nM measured after 48 hrs by propidium iodide staining based flow cytometry analysis. The following applies: dose 10-100 nM. The experiment is classed as functional. The gist of the method:
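Cell cycle: cells were seeded at 0.5–1 × 10⁶ per well for 24 h, then treated 48 h. They were collected and washed twice in PBS, stained with PI/RNase at 37 °C for 15 min, and analysed by flow cytometry. n = 2.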
A general note: In flow cytometry, cells or beads pass a laser one at a time.

The subject of experiment [1] is von Hippel-Lindau disease tumor suppressor/Epidermal growth factor receptor (Homo sapiens), P00533+P40337 [UNDEFINED MUTATION]. As to the kind of experiment: Protac activity at VHL/EGFR del19 mutant in human HCC827 cells assessed as induction of EGFR degradation by measuring reduction in EGFR phosphorylation at 3 nM incubated for 48 hrs by Western blot analysis. The experiment is classed as cell-based. The procedure, abridged:
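HCC827 or H1975 cells treated at the stated concentrations for 48 h. Lysates probed by Western blot for EGFR, P-EGFR, Akt and P-Akt (each 1:1000); n = 2.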

Chain of von Hippel-Lindau disease tumor suppressor/Epidermal growth factor receptor (Homo sapiens), P00533+P40337 [UNDEFINED MUTATION] (P00533 whole entry, looked up, stated change not applied): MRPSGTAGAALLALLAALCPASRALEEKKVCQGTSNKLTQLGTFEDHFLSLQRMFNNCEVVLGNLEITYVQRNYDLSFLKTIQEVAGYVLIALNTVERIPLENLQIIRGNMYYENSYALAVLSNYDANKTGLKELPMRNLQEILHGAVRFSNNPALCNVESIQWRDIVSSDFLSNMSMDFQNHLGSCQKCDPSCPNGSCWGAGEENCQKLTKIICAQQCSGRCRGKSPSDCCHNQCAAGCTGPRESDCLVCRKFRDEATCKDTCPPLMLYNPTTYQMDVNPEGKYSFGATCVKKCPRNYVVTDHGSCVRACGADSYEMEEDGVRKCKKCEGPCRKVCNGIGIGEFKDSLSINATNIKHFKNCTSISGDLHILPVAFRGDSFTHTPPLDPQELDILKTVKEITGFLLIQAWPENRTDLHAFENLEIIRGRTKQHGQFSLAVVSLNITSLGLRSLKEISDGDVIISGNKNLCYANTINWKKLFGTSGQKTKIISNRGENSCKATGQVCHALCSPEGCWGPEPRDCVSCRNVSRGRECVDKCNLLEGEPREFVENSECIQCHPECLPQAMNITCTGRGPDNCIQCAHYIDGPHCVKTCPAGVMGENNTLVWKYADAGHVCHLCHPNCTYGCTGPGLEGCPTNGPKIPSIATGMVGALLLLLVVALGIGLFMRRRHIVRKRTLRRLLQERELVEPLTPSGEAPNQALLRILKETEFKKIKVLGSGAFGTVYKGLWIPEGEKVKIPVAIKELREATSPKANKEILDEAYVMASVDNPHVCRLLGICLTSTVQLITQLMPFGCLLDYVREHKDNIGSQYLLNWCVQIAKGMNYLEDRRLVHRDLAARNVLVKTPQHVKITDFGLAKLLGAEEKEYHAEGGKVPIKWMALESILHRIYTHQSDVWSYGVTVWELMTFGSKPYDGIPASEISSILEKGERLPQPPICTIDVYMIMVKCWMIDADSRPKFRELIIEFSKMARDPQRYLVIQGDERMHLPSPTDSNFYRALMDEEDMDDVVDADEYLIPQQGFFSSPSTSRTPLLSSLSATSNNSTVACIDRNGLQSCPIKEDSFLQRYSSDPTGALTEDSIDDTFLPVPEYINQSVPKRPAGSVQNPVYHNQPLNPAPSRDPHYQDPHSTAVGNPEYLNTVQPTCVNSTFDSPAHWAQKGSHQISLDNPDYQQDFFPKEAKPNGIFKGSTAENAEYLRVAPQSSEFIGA
Chain of von Hippel-Lindau disease tumor suppressor/Epidermal growth factor receptor (Homo sapiens), P00533+P40337 [UNDEFINED MUTATION] (P40337 whole entry, looked up, stated change not applied): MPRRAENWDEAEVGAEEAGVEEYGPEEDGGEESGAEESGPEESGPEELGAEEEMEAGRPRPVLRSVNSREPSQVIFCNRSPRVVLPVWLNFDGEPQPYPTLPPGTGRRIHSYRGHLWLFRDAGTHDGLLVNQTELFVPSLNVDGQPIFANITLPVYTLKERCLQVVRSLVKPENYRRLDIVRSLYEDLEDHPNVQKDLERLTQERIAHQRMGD

`Cc1ncsc1-c1ccc(CNC(=O)[C@@H]2C[C@@H](O)CN2C(=O)[C@@H](NC(=O)CCCCCCN2CCN(c3ccc(Nc4ncc5nc(Nc6ccccc6)n(C6CCCC6)c5n4)cc3)CC2)C(C)(C)C)cc1`: the result (with HCC827; in experiment [1]) was Active.
